Laboratory results as given in ChEMBL document CHEMBL4699648, “Discovery of Potent and Brain-Penetrant GPR52 Agonist that Suppresses Psychostimulant Behavior” (J Med Chem, 2020).
The source made the active and inactive calls. The calls are words filed in the database; no cut-off is given here.

Columns and labels:
hERG (KCNH2) = hERG (KCNH2) (Homo sapiens, UniProt Q12809); experiment: Binding affinity to human ERG assessed as inhibition of ligand binding at 10 uM relative to control
HEK293 = experiment: Effect on cAMP levels in HEK293 cells at 0.1 nM to 10000 nM incubated for 15 mins by Glosensor cAMP assay; assay type: functional, cell-based; settings: Homo sapiens, dose nM 0.1-10000, time […]
Summary of the method: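 HEK293 cells were transiently co-transfected with human GPR52 and the 22F Glosensor cAMP reporter. After 18 h they were seeded on poly-L-lysine, then equilibrated 2 h at room temperature in the dark in 1% Glosensor reagent/HBSS/20 mM HEPES. Cells were treated 15 min with a twelve-point series, and luminescence was read.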

[1] = AUC (0 to infinity) in Sprague-Dawley rat at 20 mg/kg, po mesured up to 24 hrs; assay type: ADME, organism-based; design: route oral, dose 20 mg/kg, time <=24; settings: in vivo
Summary of the method: (§1)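 Male Sprague-Dawley rats (200–250 g, n = 3/group), dosed IV 10 mg/kg or PO 20 mg/kg in 10% DMSO/90% HP-β-CD. Jugular blood into K2EDTA at 0.08 (IV only), 0.25, 0.5, 1, 2, 4, 8, 24 h; plasma by centrifugation at 4 °C, stored −20 °C. Non-compartmental analysis; Cmax read from profile, AUC by linear trapezoidal rule extrapolated to infinity; mean ± SEM.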

[2] = AUC (0 to infinity) in Sprague-Dawley rat at 10 mg/kg, iv mesured up to 24 hrs; assay type: ADME, organism-based; design: route intravenous, dose 10 mg/kg, time <=24; settings: in vivo; summary of the method: as §1
[3] = Cmax in Sprague-Dawley rat at 20 mg/kg, po mesured up to 24 hrs; assay type: ADME, organism-based; design: route oral, dose 20 mg/kg, time <=24; settings: in vivo; summary of the method: as §1
[4] = Cmax in Sprague-Dawley rat at 10 mg/kg, iv mesured up to 24 hrs; assay type: ADME, organism-based; design: route intravenous, dose 10 mg/kg, time <=24; settings: in vivo; summary of the method: as §1
[5] = Clearance in Sprague-Dawley rat at 10 mg/kg, iv mesured up to 24 hrs; assay type: ADME, organism-based; settings: in vivo; summary of the method: as §1
[6] = Volume of distribution at steady state in Sprague-Dawley rat at 20 mg/kg, po mesured up to 24 hrs; assay type: ADME, organism-based; settings: in vivo
[7] = Volume of distribution at steady state in Sprague-Dawley rat at 10 mg/kg, iv mesured up to 24 hrs; assay type: ADME, organism-based; settings: in vivo
Summary of the method: (§2)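 Male Sprague Dawley rats, 200–250 g, n = 3 per group, were dosed at 10 mg/kg IV or 20 mg/kg PO in 10% DMSO/90% HP-β-CD. Jugular plasma was sampled from 0.08 (IV) or 0.25 (PO) to 24 h. Non-compartmental analysis gave t1/2 = 0.693/λ, AUC by linear trapezoid extrapolated to infinity, Vss after IV, and absolute F. Mean ± SEM.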

[8] = Oral bioavailability in Sprague-Dawley rat at 20 mg/kg mesured up to 24 hrs; assay type: ADME, organism-based; settings: in vivo; summary of the method: as §2
[9] = Drug level in Sprague-Dawley rat brain at 10 mg/kg, iv after 1 hr; assay type: ADME, organism-based; settings: read-out: Drug uptake
Summary of the method: (§3)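 Male Sprague Dawley rats, 200–250 g, n = 3, were given a single 10 mg/kg IV dose in 10% DMSO/90% HP-β-CD vehicle. Brain and jugular-vein plasma (K₂EDTA, centrifuged at 4 °C) were collected 0.25 and 1 h post-dose and stored at −20 °C. Drug concentration was measured in each and the brain/plasma ratio derived. Values are mean ± SEM of biological triplicates.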

[10] = Drug level in Sprague-Dawley rat plasma at 10 mg/kg, iv after 1 hr; assay type: ADME, organism-based; summary of the method: as §3
[11] = Ratio of drug level in brain to plasma of Sprague-Dawley rat at 10 mg/kg, iv after 1 hr; assay type: ADME, organism-based; summary of the method: as §3
Mus musculus [12] = experiment: Antipsychotic-like activity in C57/BL6 mouse assessed as reduction in amphetamine-evoked hyperactivity by measuring horizontal activity at 0.3 to 10 mg/kg, ip dosed 30 mins before amphetamine challenge and measured for 90 mins; assay type: functional, organism-based; settings: dose mg/kg 0.3-10, time […]
Summary of the method: (§4)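 Naïve male C57/BL6 mice (24–31 g, ~60 days), handled and habituated to activity monitors beforehand; n = 12/dose (11 at 1 mg/kg after outlier exclusion). Vehicle or 0.3, 1, 3, 10 mg/kg IP, then automated horizontal activity monitored 30 min; amphetamine 3 mg/kg IP followed, with monitoring for 90 min. One-way ANOVA with Dunnett's comparisons vs vehicle; mean ± SEM; blinded dosing.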

Mus musculus [13] = experiment: Antipsychotic-like activity in C57/BL6 mouse assessed as reduction in horizontal activity at 3 to 10 mg/kg, ip measured after 30 mins; assay type: functional, organism-based; settings: dose mg/kg 3-10, time 30.0 min; summary of the method: as §4
[14] = target: 5-hydroxytryptamine receptor 2C (Homo sapiens) (UniProt P28335); experiment: Binding affinity to 5-HT2C (unknown origin) assessed as inhibition of ligand binding at 10 uM relative to control
Homo sapiens = species on record: Homo sapiens; experiment: Binding affinity to GABAA receptor (unknown origin) assessed as inhibition of ligand binding at 10 uM relative to control
[15] = target: 5-hydroxytryptamine receptor 1A (Homo sapiens, UniProt P08908); experiment: Binding affinity to 5-HT1A (unknown origin) assessed as inhibition of ligand binding
[16] = target: 5-hydroxytryptamine receptor 1B (Homo sapiens, UniProt P28222); experiment: Binding affinity to 5-HT1B (unknown origin) assessed as inhibition of ligand binding
[17] = target: 5-hydroxytryptamine receptor 1D (Homo sapiens, UniProt P28221); experiment: Binding affinity to 5-HT1D (unknown origin) assessed as inhibition of ligand binding
[18] = target: 5-hydroxytryptamine receptor 1E (Homo sapiens, UniProt P28566); experiment: Binding affinity to 5-HT1E (unknown origin) assessed as inhibition of ligand binding
[19] = target: 5-hydroxytryptamine receptor 2A (Homo sapiens, UniProt P28223); experiment: Binding affinity to 5-HT2A (unknown origin) assessed as inhibition of ligand binding
[20] = target: 5-hydroxytryptamine receptor 2B (Homo sapiens, UniProt P41595); experiment: Binding affinity to 5-HT2B (unknown origin) assessed as inhibition of ligand binding
[21] = target: 5-hydroxytryptamine receptor 3A (Homo sapiens, UniProt P46098); experiment: Binding affinity to 5-HT3 (unknown origin) assessed as inhibition of ligand binding
[22] = target: 5-hydroxytryptamine receptor 5A (Homo sapiens, UniProt P47898); experiment: Binding affinity to 5-HT5A (unknown origin) assessed as inhibition of ligand binding
[23] = target: 5-hydroxytryptamine receptor 6 (Homo sapiens, UniProt P50406); experiment: Binding affinity to 5-HT6 (unknown origin) assessed as inhibition of ligand binding
[24] = target: 5-hydroxytryptamine receptor 7 (Homo sapiens, UniProt P34969); experiment: Binding affinity to 5-HT7A (unknown origin) assessed as inhibition of ligand binding
[25] = target: Alpha-1A adrenergic receptor (Homo sapiens, UniProt P35348); experiment: Binding affinity to alpha1A receptor (unknown origin) assessed as inhibition of ligand binding
[26] = target: Alpha-1B adrenergic receptor (Homo sapiens, UniProt P35368); experiment: Binding affinity to alpha1B receptor (unknown origin) assessed as inhibition of ligand binding
[27] = target: Alpha-2A adrenergic receptor (Homo sapiens, UniProt P08913); experiment: Binding affinity to alpha2A receptor (unknown origin) assessed as inhibition of ligand binding
[28] = target: Beta-1 adrenergic receptor (Homo sapiens, UniProt P08588); experiment: Binding affinity to beta1 adrenergic receptor (unknown origin) assessed as inhibition of ligand binding
[29] = target: Beta-2 adrenergic receptor (Homo sapiens, UniProt P07550); experiment: Binding affinity to beta2 adrenergic receptor (unknown origin) assessed as inhibition of ligand binding
D(1A) dopamine receptor = D(1A) dopamine receptor (Homo sapiens, UniProt P21728); experiment: Binding affinity to DRD1 (unknown origin) assessed as inhibition of ligand binding
D(2) dopamine receptor = D(2) dopamine receptor (Homo sapiens, UniProt P14416); experiment: Binding affinity to DRD2 (unknown origin) assessed as inhibition of ligand binding
D(3) dopamine receptor = D(3) dopamine receptor (Homo sapiens, UniProt P35462); experiment: Binding affinity to DRD3 (unknown origin) assessed as inhibition of ligand binding
D(4) dopamine receptor = D(4) dopamine receptor (Homo sapiens, UniProt P21917); experiment: Binding affinity to DRD4 (unknown origin) assessed as inhibition of ligand binding
D(1B) dopamine receptor = D(1B) dopamine receptor (Homo sapiens, UniProt P21918); experiment: Binding affinity to DRD5 (unknown origin) assessed as inhibition of ligand binding
[30] = target: Sodium-dependent dopamine transporter (Homo sapiens, UniProt Q01959); experiment: Binding affinity to DAT (unknown origin) assessed as inhibition of ligand binding
[31] = Binding affinity to GABAA receptor (unknown origin) assessed as inhibition of ligand binding; design: species or system Homo sapiens
Histamine H1 receptor = Histamine H1 receptor (Homo sapiens, UniProt P35367); experiment: Binding affinity to HRH1 (unknown origin) assessed as inhibition of ligand binding
Histamine H2 receptor = Histamine H2 receptor (Homo sapiens, UniProt P25021); experiment: Binding affinity to HRH2 (unknown origin) assessed as inhibition of ligand binding
[32] = target: Kappa-type opioid receptor (Homo sapiens, UniProt P41145); experiment: Binding affinity to KOR (unknown origin) assessed as inhibition of ligand binding
[33] = target: Muscarinic acetylcholine receptor M1 (Homo sapiens, UniProt P11229); experiment: Binding affinity to M1 receptor (unknown origin) assessed as inhibition of ligand binding
[34] = target: Muscarinic acetylcholine receptor M2 (Homo sapiens, UniProt P08172); experiment: Binding affinity to M2 receptor (unknown origin) assessed as inhibition of ligand binding
[35] = target: Muscarinic acetylcholine receptor M3 (Homo sapiens, UniProt P20309); experiment: Binding affinity to M3 receptor (unknown origin) assessed as inhibition of ligand binding
[36] = target: Muscarinic acetylcholine receptor M4 (Homo sapiens, UniProt P08173); experiment: Binding affinity to M4 receptor (unknown origin) assessed as inhibition of ligand binding
[37] = target: Muscarinic acetylcholine receptor M5 (Homo sapiens, UniProt P08912); experiment: Binding affinity to M5 receptor (unknown origin) assessed as inhibition of ligand binding
Mu-type opioid receptor = Mu-type opioid receptor (Homo sapiens, UniProt P35372); experiment: Binding affinity to MOR (unknown origin) assessed as inhibition of ligand binding
[38] = target: Voltage-gated inwardly rectifying potassium channel KCNH2 (Homo sapiens, UniProt Q12809); experiment: Binding affinity to human ERG assessed as inhibition of ligand binding

Chain of Muscarinic acetylcholine receptor M4 (P08173 whole entry): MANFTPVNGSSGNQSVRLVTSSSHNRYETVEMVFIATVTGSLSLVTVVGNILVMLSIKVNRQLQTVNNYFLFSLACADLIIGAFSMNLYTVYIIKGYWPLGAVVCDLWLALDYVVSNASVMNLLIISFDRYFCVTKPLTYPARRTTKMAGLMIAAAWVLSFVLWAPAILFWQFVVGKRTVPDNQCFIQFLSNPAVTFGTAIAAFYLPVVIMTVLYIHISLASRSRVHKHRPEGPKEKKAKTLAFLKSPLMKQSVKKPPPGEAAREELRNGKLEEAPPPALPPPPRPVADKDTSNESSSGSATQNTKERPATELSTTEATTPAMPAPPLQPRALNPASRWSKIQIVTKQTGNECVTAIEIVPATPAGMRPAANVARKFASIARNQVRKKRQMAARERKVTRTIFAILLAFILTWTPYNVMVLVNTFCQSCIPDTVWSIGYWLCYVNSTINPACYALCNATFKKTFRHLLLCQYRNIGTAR
Chain of 5-hydroxytryptamine receptor 7 (P34969 whole entry): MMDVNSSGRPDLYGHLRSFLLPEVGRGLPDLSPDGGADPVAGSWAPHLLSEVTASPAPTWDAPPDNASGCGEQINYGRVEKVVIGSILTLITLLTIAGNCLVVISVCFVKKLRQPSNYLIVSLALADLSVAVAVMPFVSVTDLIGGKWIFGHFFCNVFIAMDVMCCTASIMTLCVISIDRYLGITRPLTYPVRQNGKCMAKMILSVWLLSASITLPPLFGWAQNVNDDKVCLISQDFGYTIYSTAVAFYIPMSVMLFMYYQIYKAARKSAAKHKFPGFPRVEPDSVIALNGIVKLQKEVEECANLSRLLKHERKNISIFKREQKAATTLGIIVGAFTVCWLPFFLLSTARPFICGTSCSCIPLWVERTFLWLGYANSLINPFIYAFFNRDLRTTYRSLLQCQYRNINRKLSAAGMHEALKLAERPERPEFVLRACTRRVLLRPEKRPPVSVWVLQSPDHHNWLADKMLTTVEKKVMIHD
Chain of Alpha-2A adrenergic receptor (P08913 whole entry): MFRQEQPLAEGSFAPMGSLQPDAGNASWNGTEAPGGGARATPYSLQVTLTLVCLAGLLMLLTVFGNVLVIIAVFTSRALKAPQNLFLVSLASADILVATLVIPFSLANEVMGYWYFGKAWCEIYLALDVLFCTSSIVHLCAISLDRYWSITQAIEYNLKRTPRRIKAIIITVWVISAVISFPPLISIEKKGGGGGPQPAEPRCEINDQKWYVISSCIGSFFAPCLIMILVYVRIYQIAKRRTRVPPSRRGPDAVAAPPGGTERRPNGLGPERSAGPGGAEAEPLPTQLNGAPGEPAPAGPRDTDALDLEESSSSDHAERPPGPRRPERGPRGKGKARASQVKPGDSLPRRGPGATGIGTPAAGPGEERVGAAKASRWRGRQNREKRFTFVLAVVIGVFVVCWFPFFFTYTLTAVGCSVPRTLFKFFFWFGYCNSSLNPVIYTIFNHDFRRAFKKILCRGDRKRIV
Chain of Alpha-1A adrenergic receptor (P35348 whole entry): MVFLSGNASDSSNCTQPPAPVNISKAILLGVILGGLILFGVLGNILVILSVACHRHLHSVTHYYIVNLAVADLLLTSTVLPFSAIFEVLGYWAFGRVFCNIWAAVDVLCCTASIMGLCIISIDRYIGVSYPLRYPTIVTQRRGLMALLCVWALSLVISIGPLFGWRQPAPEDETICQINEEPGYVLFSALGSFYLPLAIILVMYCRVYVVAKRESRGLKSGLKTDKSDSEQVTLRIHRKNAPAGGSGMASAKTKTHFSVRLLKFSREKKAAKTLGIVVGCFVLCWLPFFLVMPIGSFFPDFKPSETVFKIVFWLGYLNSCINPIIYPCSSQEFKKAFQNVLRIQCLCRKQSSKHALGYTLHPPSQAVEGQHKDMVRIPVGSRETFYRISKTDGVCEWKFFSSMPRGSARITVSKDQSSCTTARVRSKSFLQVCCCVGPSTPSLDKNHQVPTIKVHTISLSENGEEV
Chain of Muscarinic acetylcholine receptor M2 (P08172 whole entry): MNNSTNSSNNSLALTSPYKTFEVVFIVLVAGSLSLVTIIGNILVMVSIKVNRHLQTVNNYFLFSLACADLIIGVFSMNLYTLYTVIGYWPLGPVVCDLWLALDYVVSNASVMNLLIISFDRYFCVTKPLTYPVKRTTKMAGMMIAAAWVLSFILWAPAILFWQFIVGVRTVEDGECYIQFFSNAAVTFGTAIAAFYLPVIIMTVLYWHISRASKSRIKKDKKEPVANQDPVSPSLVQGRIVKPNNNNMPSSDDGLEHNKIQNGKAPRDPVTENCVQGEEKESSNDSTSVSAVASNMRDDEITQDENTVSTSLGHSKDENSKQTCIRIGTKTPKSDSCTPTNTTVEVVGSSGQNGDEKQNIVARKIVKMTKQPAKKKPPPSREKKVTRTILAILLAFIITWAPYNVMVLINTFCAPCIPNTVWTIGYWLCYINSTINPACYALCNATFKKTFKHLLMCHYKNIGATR
Chain of Mu-type opioid receptor (P35372 whole entry): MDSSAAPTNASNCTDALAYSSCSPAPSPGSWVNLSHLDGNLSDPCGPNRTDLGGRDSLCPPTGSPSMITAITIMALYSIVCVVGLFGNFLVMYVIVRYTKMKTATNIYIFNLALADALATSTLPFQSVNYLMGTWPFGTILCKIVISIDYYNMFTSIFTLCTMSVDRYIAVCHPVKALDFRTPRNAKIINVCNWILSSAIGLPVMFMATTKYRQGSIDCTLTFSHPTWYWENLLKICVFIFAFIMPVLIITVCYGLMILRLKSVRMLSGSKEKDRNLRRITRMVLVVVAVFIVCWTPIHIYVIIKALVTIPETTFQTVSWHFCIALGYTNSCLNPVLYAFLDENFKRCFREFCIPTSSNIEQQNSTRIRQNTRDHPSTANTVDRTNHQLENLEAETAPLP
Chain of 5-hydroxytryptamine receptor 1A (P08908 whole entry): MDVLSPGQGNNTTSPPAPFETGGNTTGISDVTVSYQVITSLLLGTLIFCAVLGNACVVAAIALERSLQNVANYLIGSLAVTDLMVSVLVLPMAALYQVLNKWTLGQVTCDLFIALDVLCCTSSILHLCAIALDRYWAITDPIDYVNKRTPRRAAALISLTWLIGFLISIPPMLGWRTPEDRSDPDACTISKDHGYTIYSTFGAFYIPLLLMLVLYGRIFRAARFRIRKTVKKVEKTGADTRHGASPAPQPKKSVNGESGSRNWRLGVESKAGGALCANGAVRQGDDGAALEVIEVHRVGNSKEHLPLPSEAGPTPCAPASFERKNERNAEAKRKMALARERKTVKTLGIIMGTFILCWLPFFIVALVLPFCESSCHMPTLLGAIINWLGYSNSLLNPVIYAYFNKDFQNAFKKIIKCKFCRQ
Chain of D(3) dopamine receptor (P35462 whole entry): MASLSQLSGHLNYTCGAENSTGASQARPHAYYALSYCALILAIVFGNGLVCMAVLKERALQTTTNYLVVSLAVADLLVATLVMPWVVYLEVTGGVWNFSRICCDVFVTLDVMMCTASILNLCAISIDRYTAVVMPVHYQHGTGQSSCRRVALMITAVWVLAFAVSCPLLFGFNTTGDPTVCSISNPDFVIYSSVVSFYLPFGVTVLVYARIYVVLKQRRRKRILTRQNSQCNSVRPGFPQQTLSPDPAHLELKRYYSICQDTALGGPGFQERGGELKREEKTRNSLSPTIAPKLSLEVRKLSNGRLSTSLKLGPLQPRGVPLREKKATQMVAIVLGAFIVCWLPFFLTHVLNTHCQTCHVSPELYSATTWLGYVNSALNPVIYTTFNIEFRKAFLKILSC
Chain of 5-hydroxytryptamine receptor 5A (P47898 whole entry): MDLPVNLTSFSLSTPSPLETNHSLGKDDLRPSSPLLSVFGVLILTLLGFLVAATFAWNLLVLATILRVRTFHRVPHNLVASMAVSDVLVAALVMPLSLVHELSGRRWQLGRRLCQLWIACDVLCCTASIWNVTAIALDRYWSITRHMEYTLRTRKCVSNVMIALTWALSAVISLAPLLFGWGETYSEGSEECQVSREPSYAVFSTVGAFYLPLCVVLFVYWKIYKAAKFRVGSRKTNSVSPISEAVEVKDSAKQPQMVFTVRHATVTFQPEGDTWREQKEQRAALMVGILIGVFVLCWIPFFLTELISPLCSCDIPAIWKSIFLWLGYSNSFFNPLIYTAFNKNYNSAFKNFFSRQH
Chain of 5-hydroxytryptamine receptor 1D (P28221 whole entry): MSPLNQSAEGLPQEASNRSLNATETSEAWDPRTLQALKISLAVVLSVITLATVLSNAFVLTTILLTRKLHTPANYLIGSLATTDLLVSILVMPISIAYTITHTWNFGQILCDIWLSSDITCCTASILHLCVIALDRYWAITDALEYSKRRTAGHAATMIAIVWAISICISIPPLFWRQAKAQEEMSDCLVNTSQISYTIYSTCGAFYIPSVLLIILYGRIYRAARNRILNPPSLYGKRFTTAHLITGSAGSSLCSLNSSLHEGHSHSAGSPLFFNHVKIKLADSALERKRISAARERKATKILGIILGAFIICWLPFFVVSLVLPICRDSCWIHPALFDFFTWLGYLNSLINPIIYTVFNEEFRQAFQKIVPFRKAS
Chain of Muscarinic acetylcholine receptor M1 (P11229 whole entry): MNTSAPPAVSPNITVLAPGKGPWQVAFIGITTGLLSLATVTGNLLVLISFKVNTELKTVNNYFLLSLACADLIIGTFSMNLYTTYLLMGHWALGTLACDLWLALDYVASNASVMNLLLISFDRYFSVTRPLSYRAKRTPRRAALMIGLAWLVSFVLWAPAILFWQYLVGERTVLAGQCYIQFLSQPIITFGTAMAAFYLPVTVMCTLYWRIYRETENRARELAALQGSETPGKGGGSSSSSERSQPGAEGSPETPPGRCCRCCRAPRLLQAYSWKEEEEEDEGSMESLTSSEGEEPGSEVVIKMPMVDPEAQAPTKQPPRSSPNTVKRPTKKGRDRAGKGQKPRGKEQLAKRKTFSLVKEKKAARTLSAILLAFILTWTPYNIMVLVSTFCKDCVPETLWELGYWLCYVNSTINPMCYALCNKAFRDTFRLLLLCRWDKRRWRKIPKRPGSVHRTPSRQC

- AUC [1]: 13749 ng·h/mL
- AUC [2]: 9030 ng·h/mL
- Cmax [3]: 3407 ng/mL
- Cmax [4]: 6726 ng/mL
- CL [5]: 18.3 mL/min/kg
- Vdss [6]: 5.5 L/kg
- Vdss [7]: 1.5 L/kg
- bioavailability [8]: 76%
- concentration at 1 h [9]: 1010 ng/g
- concentration at 1 h [10]: 2590 ng/g
- BPR [11]: 0.39
- inhibition [14]: 52.6%
- inhibition (Homo sapiens): 5.98%
- Ki [15]: Not Active
- Ki [16]: Not Active
- Ki [17]: Not Active
- Ki [18]: Not Active
- Ki [19]: Not Active
- Ki [20]: Not Active
- Ki [21]: Not Active
- Ki [22]: Not Active
- Ki [23]: Not Active
- Ki [24]: Not Active
- Ki [25]: Not Active
- Ki [26]: Not Active
- Ki [27]: Not Active
- Ki [28]: Not Active
- Ki [29]: Not Active
- Ki (D(1A) dopamine receptor): Not Active
- Ki (D(2) dopamine receptor): Not Active
- Ki (D(3) dopamine receptor): Not Active
- Ki (D(4) dopamine receptor): Not Active
- Ki (D(1B) dopamine receptor): Not Active
- Ki [30]: Not Active
- Ki [31]: Not Active
- Ki (Histamine H1 receptor): Not Active
- Ki (Histamine H2 receptor): Not Active
- Ki [32]: Not Active
- Ki [33]: Not Active
- Ki [34]: Not Active
- Ki [35]: Not Active
- Ki [36]: Not Active
- Ki [37]: Not Active
- Ki (Mu-type opioid receptor): Not Active
Structure (SMILES): O=C(NCCO)c1cccc2c1CCN2c1cc(Cc2cc(F)cc(C(F)(F)F)c2)ncn1
- inhibition at 10 µM (hERG (KCNH2)): 11%
- Activity (HEK293): inactive
- Activity (Mus musculus [12]): Dose-dependent effect
- Activity (Mus musculus [13]): Active
- Ki [38]: Not Active
